In ChEMBL document CHEMBL1140527, “Synthesis and antimicrobial activity of some novel nucleoside analogues of adenosine and 1,3-dideazaadenosine” (2007):
≈ marks a conversion by molar mass, not a printed value.

Key:
Type in all cases: functional
Cryptococcus neoformans = assay: Antifungal activity against Cryptococcus neoformans by disc diffusion method
How it was run: (§1)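 Fungi were screened first by disc diffusion on corn meal agar, with M-3 broth susceptibility test medium. MIC was then determined by broth dilution.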

Streptococcus = assay: Antibacterial activity against Streptococcus group D after 18 to 24 hrs by disc diffusion method
How it was run: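 Kirby-Bauer disc diffusion: sterile 6 mm filter-paper discs impregnated with compound at 1.5, 1.1, 0.57, 0.28, 0.14 and 0.07 per mL. Discs showing zones were followed by broth dilution: doubling dilutions in 50% DMSO–H2O, inoculum to 0.5 McFarland, 37 °C for 18–24 h. MIC was the lowest dilution preventing visible turbidity. The initial solution (12.5% DMSO) was not scored.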

Talaromyces marneffei = assay: Antifungal activity against Penicillium marneffei by disc diffusion method; how it was run: as §1
Candida albicans = assay: Antifungal activity against Candida albicans by disc diffusion method; how it was run: as §1
Mucor = assay: Antifungal activity against Mucor sp. by disc diffusion method; how it was run: as §1
Aspergillus fumigatus = assay: Antifungal activity against Aspergillus fumigatus by disc diffusion method; how it was run: as §1

Row | Structure (SMILES) | MIC (Cryptococcus neoformans) [µM] | MIC (Streptococcus) [µM] | MIC (Talaromyces marneffei) [µM] | MIC (Candida albicans) [µM] | MIC (Mucor) [µM] | MIC (Aspergillus fumigatus) [µM]
1 | Nc1ncnc2c1ncn2[C@@H]1O[C@H](CSCCC(=O)O)[C@@H](O)[C@H]1O | 1.5 (≈ 0.533 µg/mL) | 0.755 (≈ 0.268 µg/mL) | 1.5 (≈ 0.533 µg/mL) | 1.5 (≈ 0.533 µg/mL) | 1.5 (≈ 0.533 µg/mL) | 1.5 (≈ 0.533 µg/mL)
2 | CN[C@H](CC(C)C)C(=O)N[C@H]1C(=O)N[C@@H](CC(N)=O)C(=O)N[C@H]2C(=O)N[C@H]3C(=O)N[C@H](C(=O)N[C@H](C(=O)O)c4cc(O)cc(O)c4-c4cc3ccc4O)[C@H](O)c3ccc(c(Cl)c3)Oc3cc2cc(c3O[C@@H]2O[C@H](CO)[C@@H](O)[C@H](O)[C@H]2O[C@H]2C[C@](C)(N)[C@H](O)[C@H](C)O2)Oc2ccc(cc2Cl)[C@H]1O [VANCOMYCIN] | – | 0.78 (≈ 1.13 µg/mL) | – | – | – | –
3 | Nc1cccc2c1ncn2[C@@H]1O[C@H](CSCCC(=O)O)[C@@H](O)[C@H]1O | 0.75 (≈ 0.265 µg/mL) | 0.38 (≈ 0.134 µg/mL) | 0.75 (≈ 0.265 µg/mL) | 0.75 (≈ 0.265 µg/mL) | 0.75 (≈ 0.265 µg/mL) | 0.75 (≈ 0.265 µg/mL)
4 | Clc1ccc(COC(Cn2ccnc2)c2ccc(Cl)cc2Cl)c(Cl)c1 (stereo not given) [MICONAZOLE] | 0.77 (≈ 0.32 µg/mL) | – | 0.77 (≈ 0.32 µg/mL) | 0.77 (≈ 0.32 µg/mL) | 0.77 (≈ 0.32 µg/mL) | 0.77 (≈ 0.32 µg/mL)
5 | CCOC(=O)CCSC[C@H]1O[C@@H](n2cnc3c(N)cccc32)[C@H](O)[C@@H]1O | 0.38 (≈ 0.145 µg/mL) | 0.19 (≈ 0.0725 µg/mL) | 0.38 (≈ 0.145 µg/mL) | 0.38 (≈ 0.145 µg/mL) | 0.38 (≈ 0.145 µg/mL) | 0.38 (≈ 0.145 µg/mL)
6 | C=CCSC[C@H]1O[C@@H](n2cnc3c([N+](=O)[O-])cccc32)[C@H](O)[C@@H]1O | 0.38 (≈ 0.134 µg/mL) | 1.25 (≈ 0.439 µg/mL) | 0.38 (≈ 0.134 µg/mL) | 0.38 (≈ 0.134 µg/mL) | 0.38 (≈ 0.134 µg/mL) | 0.38 (≈ 0.134 µg/mL)
7 | OC(Cn1cncn1)(Cn1cncn1)c1ccc(F)cc1F [FLUCONAZOLE] | 0.52 (≈ 0.159 µg/mL) | – | 0.52 (≈ 0.159 µg/mL) | 0.52 (≈ 0.159 µg/mL) | 0.52 (≈ 0.159 µg/mL) | 0.52 (≈ 0.159 µg/mL)
8 | C=CCSC[C@H]1O[C@@H](n2c(CC)nc3c([N+](=O)[O-])cccc32)[C@H](O)[C@@H]1O | 2 (≈ 0.759 µg/mL) | – | 2 (≈ 0.759 µg/mL) | 2 (≈ 0.759 µg/mL) | 2 (≈ 0.759 µg/mL) | 2 (≈ 0.759 µg/mL)
